# Measurements from article PMC6453127 (Biochimica et biophysica acta. General subjects, 2017).
# Entries after “also recorded” stand apart in the source; their conditions may differ.
# Experiments:
# [1] = molecular target: T1, Hsp90β (Homo sapiens, UniProt P08238); experiment: Competitive displacement of FITC-GA; assay type: binding; conditions: competitor 3 nM to 3 μM; 60 nM Hsp90β, 5 nM FITC-GA
# [2] = molecular target: Hsp70 (Homo sapiens, UniProt P0DMV8); experiment: Transcreener ADP Hsp70 ATPase assay; assay type: biochemical; conditions: 0.5 μM Hsp70; up to 200 μM
# Hsp70, sequence (P0DMV8 whole entry): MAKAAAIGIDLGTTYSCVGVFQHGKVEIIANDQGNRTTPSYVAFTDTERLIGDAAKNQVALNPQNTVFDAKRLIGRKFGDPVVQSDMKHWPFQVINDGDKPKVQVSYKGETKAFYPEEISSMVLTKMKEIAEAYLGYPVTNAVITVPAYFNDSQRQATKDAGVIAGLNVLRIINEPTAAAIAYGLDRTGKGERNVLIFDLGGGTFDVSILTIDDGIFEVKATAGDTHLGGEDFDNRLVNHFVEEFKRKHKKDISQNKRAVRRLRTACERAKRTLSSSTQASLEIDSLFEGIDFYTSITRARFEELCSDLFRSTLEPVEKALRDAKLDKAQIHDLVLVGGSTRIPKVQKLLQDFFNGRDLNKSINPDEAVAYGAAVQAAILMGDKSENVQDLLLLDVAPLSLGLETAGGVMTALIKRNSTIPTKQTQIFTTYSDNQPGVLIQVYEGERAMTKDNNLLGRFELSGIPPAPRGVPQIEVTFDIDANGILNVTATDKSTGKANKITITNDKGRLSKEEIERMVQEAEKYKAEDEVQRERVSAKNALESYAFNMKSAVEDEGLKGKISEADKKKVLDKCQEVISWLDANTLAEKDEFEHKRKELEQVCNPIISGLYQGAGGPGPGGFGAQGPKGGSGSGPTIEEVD
# How it was run: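 Stopped with EDTA stop-and-detect buffer containing ADP² antibody-IRDye QC-1 and 8 nM ADP Alexa594 tracer, 1 h at RT. Endpoint fluorescence intensity read. Three experiments, four-parameter logistic fit.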
# [3] = molecular target: His6-Hsp90β CTD (Homo sapiens, UniProt P08238); experiment: BS3 crosslinking dimerization/oligomerization assay, His6-Hsp90β CTD; assay type: biochemical; conditions: for oligomerization state of His6-Hsp90β CTD (crosslinking): 2 μM protein, BS3 crosslinker
# His6-Hsp90β CTD, sequence (P08238 530-724): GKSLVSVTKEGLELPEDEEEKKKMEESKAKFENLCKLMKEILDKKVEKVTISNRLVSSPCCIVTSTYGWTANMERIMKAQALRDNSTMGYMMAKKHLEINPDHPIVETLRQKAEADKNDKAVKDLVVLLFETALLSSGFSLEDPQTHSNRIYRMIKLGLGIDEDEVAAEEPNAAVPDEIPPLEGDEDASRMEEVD
# [4] = molecular target: T1, Hsp90β; experiment: Transcreener ADP Hsp90 ATPase assay; assay type: biochemical
# [5] = molecular target: T2, GST-Hsp90α CTD (Homo sapiens, UniProt P07900); experiment: ADH aggregation; assay type: biochemical; conditions: for inhibition of Hsp90 CTD chaperone (anti-aggregation) activity, ADH aggregation assay: 40 μM compound, 500 nM Hsp90 CTD, 55 °C, end point 90 min
# How it was run: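 Reaction: 6.2 μM equine ADH, with or without 500 nM GST-Hsp90α CTD and compound. Aggregation induced at 55 °C, read as absorbance at 360 nm every minute for 90 min. The 90-min endpoint was used, with the mean of ADH alone set to 100%. Three independent experiments.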
# [6] = molecular target: full-length Hsp90α (Homo sapiens, UniProt P07900); experiment: BS3 crosslinking assay, full length Hsp90α; assay type: biochemical; conditions: 2 μM protein; BS3 crosslinker
# How it was run: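 Full-length Hsp90α used at 2 μM in 50 mM NaPO₄ and 150 mM NaCl, preincubated with compound for 1 h at room temperature. BS3 crosslinker added at 66–200 μM final for 1 h at RT, then quenched with 50 mM Tris-HCl pH 7.5 for 15 min. Analysed by 10% SDS-PAGE and western blot.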
# [7] = molecular target: T2, GST-Hsp90α CTD; experiment: BS3 crosslinking assay, GST-Hsp90α CTD; assay type: biochemical; conditions: 2 μM protein; NSC145366 10 μM to 100 μM
# [8] = molecular target: T2, GST-Hsp90α CTD; experiment: ATP-agarose pulldown, Hsp90 CTD; assay type: binding; conditions: 200 μM compound, 6 μM CTD
# [9] = molecular target: GST-Hsp90α NTD (Homo sapiens, UniProt P07900); experiment: BS3 crosslinking assay, GST-Hsp90α NTD; assay type: biochemical; conditions: 2 μM protein
# How it was run: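 2 μM protein buffer-exchanged into 50 mM NaPO₄ and 150 mM NaCl, then preincubated with compound for 1 h at room temperature. BS3 added at 66–200 μM final for 1 h at RT, then quenched with 50 mM Tris-HCl pH 7.5 for 15 min. Boiled in SDS dye, run on 10% SDS-PAGE, western-blotted and probed with anti-GST antibody.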
# [10] = test system: LNCaP cells; experiment: Western blot of Hsp90 clients and heat shock proteins in LNCaP cells; assay type: cell-based; conditions: 48 h
# How it was run: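 ATCC LNCaP cells kept in ATCC-recommended medium, authenticated and used within 20 passages. Cells treated for 48 h, trypsinised, PBS-washed and lysed in RIPA with protease inhibitors, 1 mM PMSF, 0.1% Triton X-100 and 1 mM DTT. Protein measured by Bradford before western blot. Band intensities of treated samples expressed as percentage of vehicle.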
# [11] = molecular target: GST-Hsp90α CTD (626–732) (Homo sapiens, UniProt P07900); experiment: DARTs assay with GST-Hsp90α CTD; assay type: binding; conditions: 200 μM compound
# T1 sequence (P08238 whole entry): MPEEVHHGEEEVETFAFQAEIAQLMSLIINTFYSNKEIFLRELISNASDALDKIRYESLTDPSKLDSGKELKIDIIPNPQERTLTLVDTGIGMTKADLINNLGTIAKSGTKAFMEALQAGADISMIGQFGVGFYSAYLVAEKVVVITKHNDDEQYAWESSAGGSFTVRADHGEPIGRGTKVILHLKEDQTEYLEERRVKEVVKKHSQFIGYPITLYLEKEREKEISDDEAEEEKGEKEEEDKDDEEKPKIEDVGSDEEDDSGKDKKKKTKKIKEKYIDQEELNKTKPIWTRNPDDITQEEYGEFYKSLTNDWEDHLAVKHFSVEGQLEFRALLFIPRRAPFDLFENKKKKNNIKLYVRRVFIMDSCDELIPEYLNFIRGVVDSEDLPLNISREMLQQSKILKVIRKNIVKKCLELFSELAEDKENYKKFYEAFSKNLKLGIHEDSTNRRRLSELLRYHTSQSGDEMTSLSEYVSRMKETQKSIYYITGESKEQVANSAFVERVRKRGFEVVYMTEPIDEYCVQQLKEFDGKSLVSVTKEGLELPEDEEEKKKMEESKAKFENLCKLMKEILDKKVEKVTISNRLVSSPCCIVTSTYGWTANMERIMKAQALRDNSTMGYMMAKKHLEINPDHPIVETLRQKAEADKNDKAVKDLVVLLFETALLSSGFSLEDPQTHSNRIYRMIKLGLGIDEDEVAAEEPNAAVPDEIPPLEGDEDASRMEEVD
structure (smiles),measurement,setting,value
CCNC(=O)c1noc(-c2cc(C(C)C)c(O)cc2O)c1-c1ccc(CN2CCOCC2)cc1 [AUY922],competition with FITC-GA binding to Hsp90β,[1],compete with fluorescently labeled GA
"C=CCNC1=C2C[C@@H](C)C[C@H](OC)[C@H](O)[C@@H](C)/C=C(\C)[C@H](OC(N)=O)[C@@H](OC)/C=C\C=C(/C)C(=O)NC(=CC1=O)C2=O [Analog 17-AAG, reference compound]",inhibition of Hsp70 ATPase function,[2],no effect on Hsp70 ATPase function
"CC(C)(c1ccc(OCC(O)CN2CCOCC2)cc1)c1ccc(OCC(O)CN2CCOCC2)cc1 (stereo not shown) [Analog A1, 3,3’-((propane-2,2-diylbis(4,1-phenylene))bis(oxy))bis(1-mor-pholinopropan-2-ol)]",oligomerization state of His6-Hsp90β CTD (crosslinking),[3],CTD monomer band was eliminated
"CN1CCN(CC(O)COc2ccc(C(C)(C)c3ccc(OCC(O)CN4CCN(C)CC4)cc3)cc2)CC1 (stereo not shown) [Analog A2, 3,3’-((propane-2,2-diylbis(4,1-phenylene))bis(oxy))bis(1-(4-methylpiperazin-1-yl)propan-2-ol)]",oligomerization state of His6-Hsp90β CTD (crosslinking),[3],CTD monomer band was eliminated
same,IC50,[4],~216 µM
"CC(C)(c1ccc(OCC(O)CNCc2ccco2)cc1)c1ccc(OCC(O)CNCc2ccco2)cc1 (stereo not shown) [Analog A3, 3,3’-((propane-2,2-diylbis(4,1-phenylene))bis(oxy))bis(1-((fur-an-2-ylmethyl)amino)propan-2-ol)]",oligomerization state of His6-Hsp90β CTD (crosslinking),[3],oligomer formation was completely inhibited
same,disruption of CTD dimer formation compared with Cm A1,"[3]; His6-Hsp90β CTD, 200 μM BS3 (Fig. S10)",disrupt dimer formation more efficiently than Cm A1
"CC(C)CNCC(O)COc1ccc(C(C)(C)c2ccc(OCC(O)CNCC(C)C)cc2)cc1 (stereo not shown) [Analog A8, 3,3’-((propane-2,2-diylbis(4,1-phenylene))bis(oxy))bis(1-(iso-butylamino)propan-2-ol)]",oligomerization state of His6-Hsp90β CTD (crosslinking),[3],CTD monomer band was eliminated
same,IC50,[4],~262 µM
"CC(C)(c1ccc(OCC2CO2)cc1)c1ccc(OCC2CO2)cc1 (stereo not shown) [BADGE, bisphenol A diglycidyl ether]","inhibition of Hsp90 CTD chaperone (anti-aggregation) activity, ADH aggregation assay",[5],slight inhibition
"CC(C)(c1ccc(O)cc1)c1ccc(O)cc1 [BPA, Bisphenol A]","IC50, Hsp90β ATPase function","[4]; 0.5 μM Hsp90β, 250 μM ATP, 37 °C 30 min",does not have a measurable IC50
same,"inhibition of Hsp90 CTD chaperone (anti-aggregation) activity, ADH aggregation assay",[5],did not exhibit inhibition; also recorded: Minimal inhibition
"CO[C@H]1[C@H](OC(=O)c2ccc(C)[nH]2)[C@H](O)[C@@H](Oc2ccc3c(O)c(NC(=O)c4c[nH]c(C(=O)Nc5c(O)c6ccc(O[C@H]7OC(C)(C)[C@@H](OC)[C@H](OC(=O)c8ccc(C)[nH]8)[C@@H]7O)c(C)c6oc5=O)c4C)c(=O)oc3c2C)OC1(C)C [Cm A1, coumermycin A1, reference compound]",oligomerization state of full-length Hsp90α (crosslinking),[6],slightly increases the monomer level of full-length Hsp90α
same,oligomerization state of GST-Hsp90α CTD (crosslinking),[7],increases the level of CTD monomers
same,inhibition of CTD binding to ATP-agarose,[8],inhibits CTD binding to ATP
same,oligomerization state of His6-Hsp90β CTD (crosslinking),[3],increases the level of monomeric Hsp90 CTD
same,oligomerization of GST-Hsp90α NTD (crosslinking),[9],appears to decrease oligomerization of the NTD
same,increase in ADH aggregation,"[5]; 50 μM, positive control",~ 40%
"COC1=C2C[C@@H](C)C[C@H](OC)[C@H](O)[C@@H](C)/C=C(\C)[C@H](OC(N)=O)[C@@H](OC)/C=C\C=C(/C)C(=O)NC(=CC1=O)C2=O [GA, geldanamycin, reference compound]","induction of classical heat shock response (Hsp70, Hsp27, Hsp40)",[10],did induce the classical heat shock response
same,BRCA1 expression level compared to DMSO,[10]; GA control,9%
same,competition with FITC-GA binding to Hsp90β,[1],compete with fluorescently labeled GA
"CO[C@@H]1[C@@H](O)[C@@H](O)[C@H](Oc2ccc3cc(NC(C)=O)c(=O)oc3c2C)OC1(C)C [KU-32, reference compound]",protection of Hsp90 CTD from pronase degradation (DARTs),[11],protects the Hsp90 CTD from pronase degradation at levels comparable
